Reference: ChEMBL document CHEMBL3232852, “Bexarotene prodrugs: targeting through cleavage by NQO1 (DT-diaphorase)” (Bioorg Med Chem Lett, 2014)

What was measured:
[1] = Activity of pig liver esterase at 5 uM after 180 mins; assay type: ADME, Sus scrofa; conditions: 3 h
Outline: (§1)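 Porcine liver esterase at a final 76 µg/mL (1.3 U/mL) in tris buffer pH 7.4. Conjugates were incubated at 5 µM and monitored for ester cleavage and free bexarotene over 180 min and up to 24 h. Ethylbenzoate was the reference substrate at 100 µM.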

[2] = target: T1, NAD(P)H dehydrogenase [quinone] 1 (Homo sapiens, UniProt P15559); assay: Prodrug conversion assessed as NQO1 (unknown origin)-mediated bexarotene formation at 5 uM by HPLC analysis in presence of 300 uM NADH followed by addition of NADH at 30 and 60 mins; assay type: ADME; conditions: 1 h
Outline: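 Same NQO1 incubation: 5 µM compound, 37 ± 1 °C, diaphorase 50 U/mL, 0.07% BSA and 300 µM NADH in tris pH 7.4. Extra NADH was added at 30 and 60 min to test cofactor depletion. Bexarotene formation was read by RP-18 HPLC, in triplicate.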

[3] = target: T1, NAD(P)H dehydrogenase [quinone] 1; assay: Prodrug conversion assessed as NQO1 (unknown origin)-mediated bexarotene formation at 5 uM by HPLC analysis in presence of NADH; assay type: ADME
Outline: (§2)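 DMSO stocks were diluted 100-fold with tris buffer, and compound (5 µM) was incubated at 37 ± 1 °C with or without diaphorase (NQO1, 50 U/mL). The mix held 0.07% BSA and 300 µM NADH in tris pH 7.4. Bexarotene release was followed by RP-18 HPLC (acetonitrile/water); incubations ran up to 24 h, in triplicate.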

[4] = target: T1, NAD(P)H dehydrogenase [quinone] 1; assay: Prodrug conversion assessed as NQO1 (unknown origin)-mediated bexarotene formation at 5 uM after 4 to 24 hrs by HPLC analysis in presence of NADH; assay type: ADME; outline: as §2
[5] = Activity of pig liver esterase at 100 uM after 7 mins; assay type: ADME, Sus scrofa; outline: as §1

T1 sequence (P15559 whole entry): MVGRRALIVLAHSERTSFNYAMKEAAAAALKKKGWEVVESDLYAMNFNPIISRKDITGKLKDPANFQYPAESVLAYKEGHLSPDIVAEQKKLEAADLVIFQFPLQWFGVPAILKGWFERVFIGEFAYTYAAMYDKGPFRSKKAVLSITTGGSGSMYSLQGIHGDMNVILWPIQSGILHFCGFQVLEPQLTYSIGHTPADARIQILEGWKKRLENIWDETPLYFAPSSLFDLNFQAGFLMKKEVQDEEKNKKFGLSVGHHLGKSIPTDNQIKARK

| SMILES | Drug metabolism [2] | Drug metabolism [3] | also measured |
| --- | --- | --- | --- |
| C=C(c1ccc(C(=O)OCc2c3c(n(C)c2C)C(=O)C=C(OC)C3=O)cc1)c1cc2c(cc1C)C(C)(C)CCC2(C)C | metabolite_notdetected |  | Drug metabolism [1]: metabolite_notdetected |
| C=C(c1ccc(C(=O)OCc2c3c(n(C)c2C)C(=O)C(C)=C(OC)C3=O)cc1)c1cc2c(cc1C)C(C)(C)CCC2(C)C | metabolite_notdetected | metabolite_detected |  |
| C=C(c1ccc(C(=O)OCc2cn(C)c3c2C(=O)C(OC)=CC3=O)cc1)c1cc2c(cc1C)C(C)(C)CCC2(C)C | metabolite_notdetected | metabolite_detected |  |
| CCOC(=O)c1ccccc1 [ETHYL BENZOATE] |  |  | Drug metabolism [5]: metabolite_detected |

Now from value to compound, other results behind:

| Drug metabolism [2] | Drug metabolism [3] | SMILES | also measured |
| --- | --- | --- | --- |
| metabolite_notdetected |  | C=C(c1ccc(C(=O)OCc2c(C)c3c(n2C)C(=O)C=C(OC)C3=O)cc1)c1cc2c(cc1C)C(C)(C)CCC2(C)C | Drug metabolism [4]: metabolite_notdetected |
|  | metabolite_detected | COC1=CC(=O)c2c(c(COc3ccc([N+](=O)[O-])c(C)c3)c(C)n2C)C1=O |  |
|  | metabolite_detected | COC1=CC(=O)c2c(c(C)c(COc3ccc([N+](=O)[O-])c(C)c3)n2C)C1=O |  |
